Reference: ChEMBL document CHEMBL2062386, “Discovery of LFF571: an investigational agent for Clostridium difficile infection” (J Med Chem, 2012)
Converted amounts (≈) assume the structure as drawn.

Tests used:
Enterococcus faecium = experiment: Antibacterial activity against Enterococcus faecium 7130724 by broth microdilution method; type: functional
[1] = Binding affinity to Escherichia coli GDPNP-labelled EF-Tu by surface plasmon resonance analysis
Enterococcus faecalis = experiment: Antibacterial activity against Enterococcus faecalis ATCC 29212 by broth microdilution method; type: functional
In short: (§1)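 Broth microdilution MICs were run per CLSI M07-A8 (2009). The strain panel included C. difficile ATCC 43255, E. faecalis ATCC 29212 and S. pyogenes ATCC BAA-595.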

Escherichia coli [2] = experiment: Inhibition of protein synthesis in Escherichia coli S30 extract at 2 uM after 75 mins by luciferase based luminescence assay relative to GE2270A; type: functional
Escherichia coli [3] = experiment: Inhibition of protein synthesis in Escherichia coli S30 extract after 75 mins by luciferase based luminescence assay relative to GE2270A; type: functional, organism-based
Streptococcus pyogenes = experiment: Antibacterial activity against Streptococcus pyogenes ATCC BAA-595 by broth microdilution method; type: functional; in short: as §1
[4] = Antibacterial activity against Clostridium difficile ATCC 43255 by broth microdilution method; type: functional; settings: Clostridioides difficile; in short: as §1
Staphylococcus aureus = experiment: Antibacterial activity against Staphylococcus aureus A4.018 by broth microdilution method; type: functional

SMILES: CNC(=O)C[C@@H]1NC(=O)c2csc(n2)-c2ccc(-c3nc(C4=N[C@H](C(=O)N5CCC[C@H]5C(N)=O)CO4)cs3)nc2-c2csc(n2)-c2csc(n2)[C@H]([C@@H](O)c2ccccc2)NC(=O)CNC(=O)c2nc(sc2COC)[C@H](C(C)C)NC(=O)c2nc1sc2C
- MIC (Enterococcus faecium): 0.25 µg/mL (≈ 0.194 µM)
- Kd [1]: 0.003 µM
- MIC (Enterococcus faecalis): 0.5 µg/mL (≈ 0.387 µM)
- inhibition at 2 µM (Escherichia coli [2]): 30%
- IC50 (Escherichia coli [3]): 2 µM
- MIC (Streptococcus pyogenes): 1 µg/mL (≈ 0.775 µM)
- MIC [4]: 0.015 µg/mL (≈ 0.0116 µM)
- MIC (Staphylococcus aureus): 0.25 µg/mL (≈ 0.194 µM)
